The text below walks through data of ChEMBL document CHEMBL1145092, “Soft antimicrobial agents: synthesis and activity of labile environmentally friendly long chain quaternary ammonium compounds” (J Med Chem, 2003).

One series relates to Pseudomonas aeruginosa. The series can be described thus: Minimum concentration required to inhibit Pseudomonas aeruginosa ATCC 27853. The class given is functional. In outline:
(§1)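 Broth doubling-dilution MIC in Mueller Hinton broth against ATCC quality-control strains, incubated 24 h at 37 °C in ambient air. Poorly water-soluble compounds were dissolved in minimal DMSO. Values are in µg/mL.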

Series [1] concerns Staphylococcus aureus. The series can be described thus: Minimum concentration required to inhibit Staphylococcus aureus ATCC 25923. Type of series: functional. In outline: as §1
Series [2] has as its system Staphylococcus aureus. The series can be described thus: Tested for antibacterial activity against Staphylococcus aureus. The class given is functional.
Series [3] can be described thus: (§2) Half life (t1/2) was determined. The class given is ADME. An outline of the steps:
(§3)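 Hydrolytic stability: compound from a 0.1 mg/mL ethanol stock was spiked into 10 mM phosphate buffer, pH 6, and held at 60 °C (±0.2 °C). Periodic HPLC or LC-MS/MS analysis was run, and k_obs came from linear regression of peak integration (n = 3). Selected compounds were also tested in diluted (1:4) agar at 37 °C.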

Series [4] deals with Enterococcus faecalis. The series can be described thus: Minimum concentration required to inhibit Enterococcus faecalis ATCC 29212. The class given is functional. In outline:
as §1

In another series the test system is Escherichia coli. The series can be described thus: Minimum concentration required to inhibit Escherichia coli ATCC 25922. Type of series: functional. In outline: as §1
The test system of series [5] is Enterococcus faecalis. The series can be described thus: Minimum concentration required to inhibit enterococcus faecalis ATCC 29212. The class given is functional. An outline of the steps: as §1
Series [6] is described as follows: as §2. The class given is functional. In outline:
as §3

As a reminder, the MIC is the smallest concentration in the dilution series that meets the test's criterion for growth inhibition. Regarding `CCCCCCCCCCCCCCCC(=O)OCC[n+]1ccccc1.[Br-]`, the MIC against Pseudomonas aeruginosa worked out at 250 µg/mL; with Staphylococcus aureus [1], 1 µg/mL; in the series with Escherichia coli it was 32 µg/mL; with Enterococcus faecalis [5] it was 8 µg/mL. Moreover, the MLC came to 1000 µg/mL in the series with Pseudomonas aeruginosa, 1 µg/mL in the series on Staphylococcus aureus [1], 8 µg/mL in the series with Enterococcus faecalis [4] and 32 µg/mL with Escherichia coli. The “Log 1/MIC” value with Staphylococcus aureus [2] was 0. In series [3], the “Log t1/2” value was found to be 1.1.

For the compound `CCCCCCCCCCCC(=O)OC[n+]1ccccc1.[Cl-]`, the MIC in the series on Pseudomonas aeruginosa came out at 3200 µg/mL; in the series with Staphylococcus aureus [1], 50 µg/mL; in the series with Enterococcus faecalis [4], 10 µg/mL; in the series on Escherichia coli, 100 µg/mL. Also, the MLC with Pseudomonas aeruginosa is 3200 µg/mL; with Staphylococcus aureus [1], 50 µg/mL; in the series on Enterococcus faecalis [4], 200 µg/mL; in the series with Escherichia coli it was 400 µg/mL. Also, the “Log 1/MIC” value in the series on Staphylococcus aureus [2] is recorded as -1.51. For the same compound, the Log t1/2 in series [6] amounted to 0.31.
